Results on 14 compounds are retold here after ChEMBL document CHEMBL1146104, “Synthesis and transdermal penetration-enhancing activity of carbonic and carbamic acid esters--comparison with transkarbam 12” (Bioorg Med Chem Lett, 2006).

The structures appear in SMILES notation.

Type in all cases: ADME, organism-based
Holding throughout (settings): pig

The species entered for series [1] is Sus scrofa. Description: Enhancement of theophylline transdermal penetration through porcine ear skin using Franz diffusion cell in isopropylmyristate medium relative to control. The method, boiled down:
(§1)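 Theophylline permeation from donor samples with and without enhancer (control lacks enhancer); acceptor-phase theophylline quantified by HPLC. Cumulative amounts (μg/cm2) plotted against time to derive flux (μg/cm2/h). Value is the enhancement ratio: flux with enhancer divided by flux of control. Significance p < 0.05 versus control.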

The species entered for series [2] is Sus scrofa. Description: Enhancement of theophylline transdermal penetration through porcine ear skin using Franz diffusion cell in propylene glycol/water medium relative to control. Summed up: as §1
The species entered for series [3] is Sus scrofa. Briefly: Enhancement of theophylline transdermal penetration through porcine ear skin using Franz diffusion cell in water medium relative to control. Summed up:
as §1

Regarding `CCCCCCCCCCCCOC(=O)CCCCCNC(=O)OCCCCCC(=O)OCCCCCCCCCCCC`, the Ratio worked out at 1.29 in the series listed under Sus scrofa [1], 2.63 in the series filed under Sus scrofa [2] and 2.27 in the series filed under Sus scrofa [3].

For the compound `CCCCCCCCCCCCOC(=O)CCCCCOC(=O)OCCCCCC(=O)OCCCCCCCCCCCC`, the Ratio is reported as 1.39 in the series filed under Sus scrofa [1], 3.7 in the series filed under Sus scrofa [2] and 1.76 in the series listed under Sus scrofa [3].

Turning to `CCCCCCCCCCCCNC(=O)CCCCCOC(=O)OCCCCCC(=O)NCCCCCCCCCCCC`, the Ratio stood at 1.23 in the series filed under Sus scrofa [1], 3.29 in the series filed under Sus scrofa [2] and 0.91 in the series listed under Sus scrofa [3].

With `CCCCCCCCCCCCOC(=O)CCCCCCOC(=O)OCCCCCC(=O)OCCCCCCCCCCCC`, the Ratio is 1.49 in the series listed under Sus scrofa [1], 1.24 in the series filed under Sus scrofa [2] and 0.8 in the series filed under Sus scrofa [3].

In the case of `CCCCCCCCCCCCOC(=O)CCCCCN.CCCCCCCCCCCCOC(=O)CCCCCNC(=O)O` [TRANSKARBAM 12], the values for the Ratio in the series filed under Sus scrofa [1], in the series filed under Sus scrofa [2] and in the series listed under Sus scrofa [3] were 6.56, 22.8 and 1.9, respectively.

For the compound `CCCCCCCCCCCCOC(=O)CCCCCCOC(=O)NCCCCCC(=O)OCCCCCCCCCCCC`, the Ratio in the series filed under Sus scrofa [1] amounted to 1.07; in the series listed under Sus scrofa [2], 1.02; in the series filed under Sus scrofa [3], 1.22.

Take `CCCCCCCCCCCCOC(=O)CCCCCNC(=O)OCCCCCCCCCCCC`: the Ratio in the series filed under Sus scrofa [1] was found to be 0.57; in the series filed under Sus scrofa [2], 0.47; in the series listed under Sus scrofa [3] it was 0.77.

As to `CCCCCCCCCCCCOC(=O)CCCCCNC(=O)OCC`, the Ratio in the series filed under Sus scrofa [1] is recorded as 1.01; in the series filed under Sus scrofa [2], 1.52; in the series listed under Sus scrofa [3] it was 1.83.

Turning to `CCCCCCCCCCCCOC(=O)OCCCCCC(=O)NCCCCCCCCCC`, the Ratio in the series filed under Sus scrofa [1] was determined as 1.48; in the series filed under Sus scrofa [2] it was 2.66; in the series listed under Sus scrofa [3], 1.13.

Take `CCCCCCCCCCCCNC(=O)CCC(C)OC(=O)OCCCCCCCCCCCC` (configuration not stated): the Ratio is given as 1.15 in the series filed under Sus scrofa [1], 1.11 in the series listed under Sus scrofa [2] and 1.7 in the series filed under Sus scrofa [3].

In the case of `CCCCCCCCCCCCNC(=O)CCC(C)OC(=O)OCC` (configuration not stated), the Ratio amounted to 1.77 in the series listed under Sus scrofa [1], 1.45 in the series listed under Sus scrofa [2] and 1.48 in the series listed under Sus scrofa [3].

`CCCCCCCCCCCCOC(=O)CCCCCOC(=O)OCCCCCCCCCCCC`: the results for the Ratio in the series listed under Sus scrofa [1], in the series listed under Sus scrofa [2] and in the series filed under Sus scrofa [3] were 1.29, 1.13 and 2.49, respectively.

For the compound `CCCCCCCCCCCCOC(=O)CCCCCOC(=O)OCC`, the Ratio in the series filed under Sus scrofa [1] was 1.07; in the series filed under Sus scrofa [2], 2.13; in the series listed under Sus scrofa [3], 2.4.

For `CCCCCCCCCCNC(=O)CCCCCOC(=O)OCC`, the Ratio in the series listed under Sus scrofa [1] was 1.75; in the series listed under Sus scrofa [2] it was 1.36; in the series filed under Sus scrofa [3], 3.37.
